According to ChEMBL document CHEMBL2146390, “Identification of Hydroxybenzoic Acids as Selective Lactate Receptor (GPR81) Agonists with Antilipolytic Effects” (ACS Med Chem Lett, 2012):
Active and inactive are the calls of the source. The rule behind the calls is not given here.

Columns and labels:
[1] = target: Hydroxycarboxylic acid receptor 1 (Homo sapiens, UniProt Q9BXC0); experiment: Agonist activity at human recombinant GPR81 transfected in african green monkey COS-7 cells after 20 mins by [35S]GTPgammaS binding assay; type: functional, cell-based
Summary of the method: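 hGPR81 agonism measured by GTPγS binding, run as in an earlier cited report; EC50 values are the mean of at least two determinations with standard deviation.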

[2] = Cmax in C57B16/J mouse at 30 mg/kg, po; type: ADME, organism-based; set-up: dose 30 mg/kg, route oral; settings: in vivo
Summary of the method: (§1)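 Mice received single oral doses of 30 or 100 mg/kg. Exposure was followed over time to derive tmax, AUCinf, Cmax (ng/mL, converted to μM) and t1/2.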

[3] = target: T1, Protein Gpr81 (Rattus norvegicus, UniProt G3V906); experiment: Agonist activity at rat GPR81; type: functional
T1 sequence (G3V906 whole entry): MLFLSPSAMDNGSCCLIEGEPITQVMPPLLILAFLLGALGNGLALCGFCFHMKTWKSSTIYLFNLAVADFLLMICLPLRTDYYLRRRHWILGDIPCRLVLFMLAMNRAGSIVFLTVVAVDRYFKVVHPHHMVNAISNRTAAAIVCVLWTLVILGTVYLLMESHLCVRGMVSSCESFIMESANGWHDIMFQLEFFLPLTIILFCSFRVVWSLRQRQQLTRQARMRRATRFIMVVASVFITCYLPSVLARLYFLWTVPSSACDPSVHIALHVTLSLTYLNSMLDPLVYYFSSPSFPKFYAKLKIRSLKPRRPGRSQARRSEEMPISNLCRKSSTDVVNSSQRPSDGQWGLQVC

[4] = Tmax in C57B16/J mouse at 100 mg/kg, po; type: ADME, organism-based; set-up: dose 100 mg/kg, route oral; settings: in vivo; summary of the method: as §1
[5] = AUC (0 to infinity) in C57B16/J mouse at 100 mg/kg, po; type: ADME, organism-based; set-up: time infinity, dose 100 mg/kg, route oral; settings: plasma; summary of the method: as §1
[6] = AUC (0 to infinity) in C57B16/J mouse at 30 mg/kg, po; type: ADME, organism-based; set-up: dose 30 mg/kg, route oral, time infinity; settings: plasma; summary of the method: as §1
[7] = Tmax in C57B16/J mouse at 30 mg/kg, po; type: ADME, organism-based; set-up: dose 30 mg/kg, route oral; settings: in vivo; summary of the method: as §1
[8] = target: T2, Hydroxycarboxylic acid receptor 1 (Mus musculus, UniProt Q8C131); experiment: Agonist activity at mouse GPR81; type: functional
T2 sequence (Q8C131 whole entry): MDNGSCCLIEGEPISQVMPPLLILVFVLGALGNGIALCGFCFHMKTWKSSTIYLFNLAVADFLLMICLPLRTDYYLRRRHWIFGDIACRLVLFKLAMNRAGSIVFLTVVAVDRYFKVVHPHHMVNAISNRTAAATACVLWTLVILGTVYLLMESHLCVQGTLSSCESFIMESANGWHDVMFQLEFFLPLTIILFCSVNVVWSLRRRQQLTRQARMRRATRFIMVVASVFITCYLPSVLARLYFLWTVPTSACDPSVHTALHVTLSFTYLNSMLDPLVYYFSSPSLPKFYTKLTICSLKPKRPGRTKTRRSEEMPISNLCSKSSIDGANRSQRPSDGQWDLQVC

[9] = Half life in C57B16/J mouse at 100 mg/kg, po; type: ADME, organism-based; set-up: dose 100 mg/kg, route oral; settings: in vivo; summary of the method: as §1
[10] = Cmax in C57B16/J mouse at 100 mg/kg, po; type: ADME, organism-based; set-up: dose 100 mg/kg, route oral; settings: in vivo; summary of the method: as §1
[11] = test system: Mus musculus; experiment: Antilipolytic activity in DIO C57B16/J mouse assessed as reduction in nonesterified free fatty acid cholesterol level at 30 mg/kg, po after 30 mins by enzymatic assay; type: functional, organism-based; set-up: dose 30 mg/kg
Summary of the method: (§2)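 Acute oral dosing at 30, 100 or 300 mg/kg in C57Bl6/J mice fed high-fat chow for 10 weeks (DIO) and fasted overnight. Nonesterified free fatty acid cholesterol (NEFAc) served as the lipolysis marker. Niacin 30 was a reference arm, and groups were compared with vehicle (P < 0.05, P < 0.01).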

[12] = target: G-protein coupled receptor 81 (Macaca mulatta, UniProt B9UM29); experiment: Agonist activity at monkey GPR81; type: functional
[13] = target: G-protein coupled receptor 81 (Canis lupus familiaris, UniProt B9UM26); experiment: Agonist activity at dog GPR81; type: functional
[14] = test system: Mus musculus; experiment: Antilipolytic activity in DIO C57B16/J mouse assessed as reduction in nonesterified free fatty acid cholesterol level at 100 mg/kg, po after 30 mins by enzymatic assay; type: functional, organism-based; set-up: dose 100 mg/kg; summary of the method: as §2
[15] = Agonist activity at hamster GPR81; type: functional, Cricetinae
[16] = test system: Mus musculus; experiment: Antilipolytic activity in DIO C57B16/J mouse assessed as reduction in nonesterified free fatty acid cholesterol level at 300 mg/kg, po after 30 mins by enzymatic assay; type: functional, organism-based; set-up: dose 300 mg/kg; summary of the method: as §2
[17] = Half life in C57B16/J mouse at 30 mg/kg, po; type: ADME, organism-based; set-up: dose 30 mg/kg, route oral; settings: in vivo; summary of the method: as §1

Sequence of Hydroxycarboxylic acid receptor 1 (Homo sapiens, UniProt Q9BXC0) (Q9BXC0 whole entry): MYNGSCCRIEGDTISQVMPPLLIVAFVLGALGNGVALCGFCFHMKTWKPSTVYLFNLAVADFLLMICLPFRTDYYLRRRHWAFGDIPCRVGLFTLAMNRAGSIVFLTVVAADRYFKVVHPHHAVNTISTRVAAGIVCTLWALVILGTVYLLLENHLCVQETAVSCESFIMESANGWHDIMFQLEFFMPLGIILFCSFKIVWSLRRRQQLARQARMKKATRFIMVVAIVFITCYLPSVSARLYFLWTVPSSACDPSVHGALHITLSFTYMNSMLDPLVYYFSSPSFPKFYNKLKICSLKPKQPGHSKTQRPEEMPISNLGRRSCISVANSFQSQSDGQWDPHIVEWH
Sequence of G-protein coupled receptor 81 (Canis lupus familiaris, UniProt B9UM26) (B9UM26 whole entry): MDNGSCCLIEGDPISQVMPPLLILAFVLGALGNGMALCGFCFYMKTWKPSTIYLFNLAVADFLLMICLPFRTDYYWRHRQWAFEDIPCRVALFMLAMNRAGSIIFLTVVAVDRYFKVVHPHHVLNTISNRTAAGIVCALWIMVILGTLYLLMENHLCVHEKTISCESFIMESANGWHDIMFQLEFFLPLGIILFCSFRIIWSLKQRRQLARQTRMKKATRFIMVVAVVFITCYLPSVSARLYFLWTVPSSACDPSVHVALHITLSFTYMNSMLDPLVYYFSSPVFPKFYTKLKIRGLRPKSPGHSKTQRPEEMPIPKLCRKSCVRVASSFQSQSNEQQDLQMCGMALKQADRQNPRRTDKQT
Sequence of G-protein coupled receptor 81 (Macaca mulatta, UniProt B9UM29) (B9UM29 whole entry): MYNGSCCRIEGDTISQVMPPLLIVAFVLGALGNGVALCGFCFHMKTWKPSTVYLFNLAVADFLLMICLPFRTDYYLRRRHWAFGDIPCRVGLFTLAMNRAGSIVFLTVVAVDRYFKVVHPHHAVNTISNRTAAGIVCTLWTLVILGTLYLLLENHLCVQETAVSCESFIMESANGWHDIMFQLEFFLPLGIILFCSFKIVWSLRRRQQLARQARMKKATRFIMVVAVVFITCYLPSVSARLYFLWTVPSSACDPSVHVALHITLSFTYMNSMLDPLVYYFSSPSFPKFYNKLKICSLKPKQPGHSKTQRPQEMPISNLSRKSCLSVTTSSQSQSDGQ

SMILES	EC50 [1] [µM]	also measured
CC(C)(C)c1cc(O)cc(C(=O)O)c1	> 1000	
O=C(O)c1cncc(O)c1	> 1000	
O=C(O)c1cc(O)cc(C(F)(F)F)c1	> 1000	
O=C(O)c1cc(O)cc(Cl)c1	16	Cmax [2]: 67.2 µM; EC50 [3]: 7 µM; Tmax [4]: 30 min; AUC(0-inf) [5]: 51300 ng·h/mL; AUC(0-inf) [6]: 9360 ng·h/mL; Tmax [7]: 30 min; EC50 [8]: 22 µM; half-life [9]: 66 min; Cmax [10]: 342 µM; Activity [11]: Active; EC50 [12]: 17 µM; EC50 [13]: 67 µM; Activity [14]: Active; EC50 [15]: 27 µM; Activity [16]: Active; half-life [17]: 88.2 min
O=P(O)(O)c1cc(O)cc(O)c1	> 1000	
CP(=O)(O)c1cc(O)cc(O)c1	> 1000	
O=C(O)c1cccc(O)c1 [3-HYDROXYBENZOIC ACID]	184	
Cc1cc(O)cc(C(=O)O)c1	42	
O=C(O)c1cc(O)cc(-c2ccccc2)c1	> 1000	
OB(O)c1cccc(O)c1	> 1000	
COc1cc(O)cc(C(=O)O)c1	> 1000	
O=C(O)c1cc(O)cc(O)c1 [3,5-DIHYDROXYBENZOIC ACID]	377	
O=C(O)c1cc(O)cc(Br)c1	129	
N#Cc1cc(O)cc(C(=O)O)c1	> 1000	
O=C(O)c1cccnc1		Activity [11]: Active
Oc1cc(O)cc(-c2nnn[nH]2)c1	> 1000	
O=C(O)c1cc(O)cc(F)c1	38	
O=C(O)c1cc(O)c[n+]([O-])c1	> 1000	
